Experimental data as given in ChEMBL document CHEMBL1123095, “Synthesis and biological activity of 6-azacadeguomycin and certain 3,4,6-trisubstituted pyrazolo[3,4-d]pyrimidine ribonucleosides” (1985).
The source made the active and inactive calls. The calls are words filed in the database; no cut-off is given here.

How the values were obtained:
Vero [1] = assay: Toxicity level was reported; None.; format: functional, cell-based; conditions: Chlorocebus sabaeus
Vero [2] = assay: In vitro antiviral activity against herpes simplex virus type 2 virus was evaluated.; format: functional; conditions: Chlorocebus sabaeus, read-out: ED50 (the source's name)
Vero [3] = assay: In vitro antiviral activity against Parainfluenza type 3 was evaluated.; format: functional; conditions: Chlorocebus sabaeus, read-out: ED50 (the source's name)
Vero [4] = assay: In vitro antiviral activity against measles virus was evaluated.; format: functional; conditions: Chlorocebus sabaeus, read-out: ED50 (the source's name)
Vero [5] = assay: In vitro antiviral activity against vaccinia virus was evaluated.; format: functional; conditions: Chlorocebus sabaeus, read-out: ED50 (the source's name)
Vero [6] = assay: Toxicity level was reported; none; format: functional, cell-based; conditions: Chlorocebus sabaeus
P388 [7] = assay: In vitro inhibitory dose against P388 cells was evaluated; Inactive at 10^-4M; format: functional, cell-based; conditions: Mus musculus
How it was run: (§1)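 L1210 murine leukemia or P388 lymphoid neoplasm cells in RPMI 1640 with 10% fetal bovine serum and 20 mM Hepes, adjusted to 1 × 10⁵ cells/mL. Compounds dissolved in medium, filter-sterilized, tested in duplicate at log concentrations 1×10⁻⁷ to 1×10⁻⁴ M. After 48 h at 37 °C, Coulter cell counts; growth as percent of untreated control; ID₅₀ is the concentration giving 50% growth inhibition.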

L1210 [8] = assay: In vitro inhibitory dose against L1210 leukemia cells was evaluated; Inactive at 10^-4M; format: functional, cell-based; conditions: Mus musculus; how it was run: as §1
Vero [9] = assay: Toxicity level was reported.; format: functional, Chlorocebus sabaeus
P388 [10] = assay: Percent inhibition against P388 cell growth at concentration 10e-4 was reported; Inative at 10^-4M; format: functional, cell-based; conditions: Mus musculus
How it was run: (§2)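 Murine leukemia L1210 or lymphoid neoplasm P388 cells were grown in RPMI 1640 with 10% fetal bovine serum and 20 mM Hepes. Cells at 1 × 10⁵ cells/mL received filter-sterilized compound dissolved in growth medium, in duplicate at log concentrations from 1×10⁻⁷ to 1×10⁻⁴ M. After 48 h at 37 °C, cells were counted on a Coulter counter. Growth was expressed as percent of untreated control, and ID₅₀ was taken as the concentration giving 50% growth inhibition.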

L1210 [11] = assay: Percent inhibition against L1210 cell growth at concentration 10e-4 was reported.; format: functional, Mus musculus; how it was run: as §2
P388 [12] = assay: In vitro inhibitory dose against P388 cells was evaluated.; format: functional; conditions: Mus musculus, read-out: ID50 (the source's name); how it was run: as §2
L1210 [13] = assay: In vitro inhibitory dose against L1210 leukemia cells was evaluated.; format: functional; conditions: Mus musculus, read-out: ID50 (the source's name); how it was run: as §2
L1210 [14] = assay: Percent inhibition against L1210 cell growth at concentration 10e-4 was reported; format: functional, Mus musculus; how it was run: as §1
P388 [15] = assay: Percent inhibition against P388 cell growth at concentration 10e-4 was reported; format: functional, Mus musculus; how it was run: as §1
L1210 [16] = assay: In vitro inhibitory dose against L1210 leukemia cells was evaluated; Inactive at 10e-4 concentration; format: functional, cell-based; conditions: Mus musculus; how it was run: as §2
P388 [17] = assay: In vitro inhibitory dose against P388 cells was evaluated; Inactive at 10e-4 concentration; format: functional, cell-based; conditions: Mus musculus; how it was run: as §2

| Structure (SMILES) | Toxic level (Vero [1]) | EC50 (Vero [2]) | EC50 (Vero [3]) | EC50 (Vero [4]) | EC50 (Vero [5]) | Toxic level (Vero [9]) | also measured |
| --- | --- | --- | --- | --- | --- | --- | --- |
| NC(=O)c1[nH]nc2nc(S)nc(O)c12 | None | 180 µM | 390 µM | > 500 µM | – | – | – |
| NC(=O)c1ncn([C@@H]2O[C@H](CO)[C@@H](O)[C@H]2O)n1 [RIBAVIRIN] | – | 190 µM | 160 µM | 33 µM | 85 µM | – | Toxic level (Vero [6]): Non-toxic |
| Nc1nc2c(c(C(=O)O)nn2C2O[C@H](CO)[C@@H](O)[C@H]2O)c(=O)[nH]1 (some centres undefined) | None | > 5000 µM | > 5000 µM | > 5000 µM | > 5000 µM | – | ID50 (P388 [7]): inactive; ID50 (L1210 [8]): inactive |
| COc1nc2c(c(Br)nn2C2O[C@H](CO)[C@@H](O)[C@H]2O)c(=O)[nH]1 (some centres undefined) | – | 1600 µM | > 2500 µM | > 2500 µM | 3500 µM | 2.5 mM | – |
| NC(=S)c1nn(C2O[C@H](CO)[C@@H](O)[C@H]2O)c2nc(N)[nH]c(=O)c12 (some centres undefined) | None | > 5000 µM | 590 µM | 65 µM | – | – | ID50 (P388 [10]): inactive; Inhibition (L1210 [11]): 43% |
| N#Cc1nn(C2O[C@H](CO)[C@@H](O)[C@H]2O)c2nc(N)[nH]c(=O)c12 (some centres undefined) | None | 100 µM | 220 µM | 54 µM | 140 µM | – | IC50 (P388 [12]): 21 µM; IC50 (L1210 [13]): 22 µM |
| C[S+]([O-])c1nc(O)c2c(Br)[nH]nc2n1 (centres undefined) | – | 1200 µM | > 5000 µM | > 5000 µM | 260 µM | >0.5 mM | – |
| Nc1nc2c(c(Br)nn2C2O[C@H](CO)[C@@H](O)[C@H]2O)c(=O)[nH]1 (some centres undefined) | – | 180 µM | > 5000 µM | 20 µM | 76 µM | 1.6 mM | IC50 (P388 [12]): 36 µM; IC50 (L1210 [13]): 36 µM |
| NC(=O)c1nn(C2O[C@H](CO)[C@@H](O)[C@H]2O)c2nc(N)[nH]c(=O)c12 (some centres undefined) | None | > 500 µM | > 500 µM | > 500 µM | > 500 µM | – | Inhibition (L1210 [14]): 30%; Inhibition (P388 [15]): 22% |
| Nc1nc2c(cnn2C2O[C@H](CO)[C@@H](O)[C@H]2O)c(=O)[nH]1 (some centres undefined) | – | 1600 µM | > 5000 µM | – | 1000 µM | – | ID50 (L1210 [16]): inactive; Toxic level (Vero [6]): inactive; ID50 (P388 [17]): inactive |
| Oc1[nH]c(Br)nc2nncc1-2 | – | 1600 µM | > 5000 µM | > 5000 µM | 430 µM | 1.6 mM | – |
| Oc1[nH]c(Br)nc2nnc(Br)c1-2 | – | > 500 µM | > 5000 µM | > 5000 µM | 240 µM | >0.05 mM | – |
| NC(=O)c1c[se]c([C@@H]2O[C@H](CO)[C@@H](O)[C@H]2O)n1 | – | 14 µM | 3.2 µM | 3.2 µM | 9.8 µM | – | Toxic level (Vero [6]): inactive |
| CSc1nc(O)c2c(C(N)=O)[nH]nc2n1 | – | 85 µM | > 500 µM | > 500 µM | 330 µM | >0.5 mM | – |
